SENP8 block-1: inhibitors of human SENP8 protease; Q96LD8; recombinant SENP8, Nedd8 substrate fluorescence; inhibition, % at 20 µM; 0.64% of 360,000 active; AID 602440; in the data active = inhibition mostly above about 40%, no sharp cut-off; inactive = mostly below about 27%
SENP6 inh: inhibitors of human SENP6 protease | Recombinant SENP6 catalytic domain, aminoluciferin luminescence | inhibition, % at 10 µM | Q9GZR1 | 1.8% of 330,000 active;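 active = inhibition above about 50% at the single tested dose, limit read from the data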
UBC13 inh: blocks human UBC13 polyubiquitin chain formation; P61088; TR-FRET; inhibition, % at 20 µM; 0.47% of 330,000 active; AID 485273; in the data active = inhibition above about 45%, passing the limit was not always enough
SENP7 block: inhibitors of human SENP7 protease. Q9BQF6. recombinant SENP7, Z-RLRGG-aminoluciferin luminescence, 40 min. inhibition, % at 5 µM. 1.5% of 330,000 active. AID 434973;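 active = inhibition above about 50% at the single test dose, limit read from the data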
Target sequence (Q9BQF6 706-1050 limits assumed): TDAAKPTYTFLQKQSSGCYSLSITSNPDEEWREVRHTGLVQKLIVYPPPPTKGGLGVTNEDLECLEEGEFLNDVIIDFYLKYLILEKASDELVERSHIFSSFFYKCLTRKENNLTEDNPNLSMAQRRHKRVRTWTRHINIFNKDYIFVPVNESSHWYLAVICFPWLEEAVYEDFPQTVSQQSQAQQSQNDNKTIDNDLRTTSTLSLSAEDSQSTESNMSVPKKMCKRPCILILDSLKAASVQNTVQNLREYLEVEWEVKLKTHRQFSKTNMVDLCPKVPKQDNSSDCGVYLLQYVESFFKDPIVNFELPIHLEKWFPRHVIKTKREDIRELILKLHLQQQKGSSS
SENP8 block-2: SENP8 protease inhibition. Q96LD8. purified SENP8, Z-RLRGG-aminoluciferin cleavage, luminescence. inhibition, % at 10 µM. 1.2% of 330,000 active. AID 2540; in the data active = inhibition above about 50%
Apaf-1 inh: blocks human Apaf-1 apoptosome activity; reconstituted apoptosome caspase-3 activity, DEVD-Rh110 fluorescence; O14727; AID 489030; inhibition, % at 20 µM; 0.71% of 330,000 active; active = inhibition of at least 40% at 20 µM
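Material: reconstituted apoptosome with Apaf-1, cytochrome c, caspase-9, procaspase-3, dATP; medium: pH 7.5 Hepes buffer with CHAPS, BSA, DTT; also added: cytochrome c and DEVD-Rh110 substrate; timing: 30 min plus 50 min, RT; signal: Rh110 fluorescence intensity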
SENP8 confirm: confirmation of human SENP8 protease inhibitors | shares compounds with SENP7 block | inhibition, % at 12.5 µM | Recombinant SENP8, Z-RLRGG-aminoluciferin luminescence, 60 min | 40% of 6,200 active | AID 488912;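 active = mean inhibition across replicates above about 50%, limit read from the data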
SENP6 confirm: human SENP6 inhibition, confirmed; 58% of 6,200 active; inhibition, % at 12.5 µM; recombinant SENP6, Z-RLRGG-aminoluciferin luminescence; shares compounds with SENP7 block; AID 488915
SENP7 conf: confirmation of human SENP7 protease inhibitors; shares compounds with SENP7 block; recombinant SENP7, Z-RLRGG-aminoluciferin luminescence, 40 min; inhibition, % at 12.5 µM; 69% of 6,200 active; AID 488917
Casp3 SENP sel: inhibits human caspase-3 in SENP selectivity test; purified caspase-3, Z-DEVD-aminoluciferin luminescence, 60 min; shares compounds with SENP7 block; 60% of 6,200 active; inhibition, % at 12.5 µM; AID 488918;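 active = mean inhibition above about 50%, limit read from the data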
Target sequence (P42574 28-227 limits assumed): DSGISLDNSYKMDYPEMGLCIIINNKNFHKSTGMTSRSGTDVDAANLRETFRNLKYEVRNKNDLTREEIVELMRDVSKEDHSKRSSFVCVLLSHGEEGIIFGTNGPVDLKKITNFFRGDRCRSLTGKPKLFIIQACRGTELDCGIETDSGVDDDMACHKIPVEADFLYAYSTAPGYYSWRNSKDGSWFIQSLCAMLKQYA
SENP luc ctr: luminescence interference (SENP counter-screen). Pre-incubated SENP8/Z-RLRGG-aminoluciferin, luciferase luminescence interference. shares compounds with SENP7 block. 39% of 6,200 active. inhibition, % at 12.5 µM;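 active = mean inhibition above about 50% when retested at one dose, limit read from the data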
Of the large screens only hits and unclear results are named; the others gave an inactive call (follow-up assays come after a bar, where shown). In the library only some 3% were active in any assay of this set; here they are far more common.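 Rule for the calls, unless noted: active = mean inhibition above about 50% in the one-dose retest (limit read from the data); inactive = the rest.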

N/C(=N\OC(=O)c1ccc(Cl)cc1Cl)c1ccncc1	SENP6 inh 76.8, SENP7 block 62.4, SENP8 block-2 59.0 | SENP8 confirm 62.3 | SENP6 confirm 63.5 | SENP7 conf 84.2 | Casp3 SENP sel 73.3 | SENP luc ctr 63.5
CCN=c1scc(-c2ccccc2)n1/N=C/c1ccccn1	SENP6 inh 63, SENP7 block 52
O=C(N(c1ccccc1)c1ccccc1)N(c1ccccc1)c1ccccc1	none
CC(C)COc1cccc(C(=O)NC2(C)CCS(=O)(=O)C2)c1 (centres undefined)	none
Cc1ccc(S(=O)(=O)N2CCCCC2)cc1C(=O)N(CCc1ccccc1)Cc1ccccc1	none
CCOc1ccc2c(c1)c(N=NC(N)=S)c(O)n2C	UBC13 inh inconclusive
COc1ccc2nc(N)sc2c1	none
O=C(Nc1cnc2ccccn2c1=O)c1ccc(Cl)cc1Cl	SENP6 inh 66.1, SENP7 block 68.7 | SENP8 confirm 56.7 | SENP6 confirm 59.4 | SENP7 conf 75.7 | Casp3 SENP sel 82.4 | SENP luc ctr inactive
N/C(=N\OC(=O)c1ccc([N+](=O)[O-])cc1Cl)c1ccccn1	SENP6 inh 95.5, SENP7 block 95.4, SENP8 block-2 90.7 | SENP8 confirm 82.5 | SENP6 confirm 96.1 | SENP7 conf 102.5 | Casp3 SENP sel 97.4 | SENP luc ctr inactive
O=C(NC1CCCC1)c1cc(=O)[nH]c2ccccc12	none
Cc1ccccc1OCc1nc2ccccc2[nH]1	SENP6 inh 80, SENP7 block 86, SENP8 block-2 68 | SENP8 confirm 72 | SENP6 confirm 72 | SENP7 conf 92 | Casp3 SENP sel 86 | SENP luc ctr 62
CCOC(=O)c1sc(-c2ccc(OC)cc2)cc1N	SENP6 inh 70.5, SENP7 block 51.9 | SENP8 confirm inactive | SENP6 confirm 54.5 | SENP7 conf 83.3 | Casp3 SENP sel inactive | SENP luc ctr inactive
COc1cccc(/C=C2\Oc3ccc(O)cc3C2=O)c1O	SENP6 inh 71, SENP7 block 64, SENP8 block-2 56 | SENP8 confirm 72 | SENP6 confirm 69 | SENP7 conf 90 | Casp3 SENP sel 72 | SENP luc ctr inactive
O=C(O)c1ccc(/C=C/c2nc3ccccc3c(=O)[nH]2)cc1	SENP6 inh 97, SENP7 block 100, SENP8 block-2 95 | SENP8 confirm 97 | SENP6 confirm 98 | SENP7 conf 102 | Casp3 SENP sel 98 | SENP luc ctr 56
CC(=O)OCCNc1cc(SC(C)C)c2nonc2c1[N+](=O)[O-]	SENP6 inh 56 | SENP8 confirm inactive | SENP6 confirm inactive | SENP7 conf inactive | Casp3 SENP sel inactive | SENP luc ctr inactive
COc1ccc(-c2oc3ncnc(NCCCN4CCOCC4)c3c2-c2ccc(OC)cc2)cc1	none
CCOc1cccc(C(=O)Nc2nnc(-c3ccco3)s2)c1	SENP6 inh 68, SENP7 block 73, SENP8 block-2 60 | SENP8 confirm inactive | SENP6 confirm inactive | SENP7 conf inactive | Casp3 SENP sel inactive | SENP luc ctr inactive
Cc1occc1C(=O)N/N=C/C(Br)=C/c1ccccc1	SENP6 inh 91.6, SENP7 block 88.5, SENP8 block-2 84.2 | SENP8 confirm 66.1 | SENP6 confirm 91.7 | SENP7 conf 99.0 | Casp3 SENP sel 88.4 | SENP luc ctr inactive
O=C1Nc2ccccc2Nc2ncccc21	none
N#C/C(=C\c1ccco1)c1nc2ccccc2s1	SENP6 inh 89, SENP7 block 88, SENP8 block-2 87 | SENP8 confirm 88 | SENP6 confirm 91 | SENP7 conf 97 | Casp3 SENP sel 84 | SENP luc ctr inactive
COc1ccc(NS(=O)(=O)c2ccc(-c3cnc(C4CC4)o3)cc2)cc1OC	none
O=C(CC(Nc1ccc(Cl)cc1)C(=O)O)c1ccccc1 (centres undefined)	SENP6 inh 92, SENP7 block 81, SENP8 block-2 77 | SENP8 confirm inactive | SENP6 confirm 86 | SENP7 conf 78 | Casp3 SENP sel 67 | SENP luc ctr inactive
O=c1[nH]c(CN2CCOCC2)nc2ccccc12	none
CCCN(C(=O)CSc1n[nH]c(-c2ccc(OC)cc2)n1)c1c(N)n(Cc2ccccc2)c(=O)[nH]c1=O	none
CC(C)Cc1nnc(NC(=O)CC(=O)Nc2ccccc2C(=O)O)s1	SENP6 inh 70, SENP8 block-2 53 | SENP8 confirm inactive | SENP6 confirm 67 | SENP7 conf 88 | Casp3 SENP sel 89 | SENP luc ctr 55
CCN1C(=O)c2cccc3c(NS(=O)(=O)c4ccc(NC(C)=O)cc4)ccc1c23	none
c1ccc(-c2noc(-c3ccc4ccccc4c3)n2)cc1	SENP6 inh 92, SENP7 block 98, SENP8 block-2 90 | SENP8 confirm inactive | SENP6 confirm inactive | SENP7 conf inactive | Casp3 SENP sel inactive | SENP luc ctr inactive
CCOC(=O)Nc1cccc(Nc2ccccc2)c1	none
CCOCCc1c(O)nc(SCC(=O)N2CCOCC2)[nH]c1=O	none
CC(=O)Oc1ccc2cc(-c3ccccc3)c(=O)oc2c1	SENP6 inh 93, SENP7 block 85, SENP8 block-2 86 | SENP8 confirm inactive | SENP6 confirm inactive | SENP7 conf 50 | Casp3 SENP sel inactive | SENP luc ctr inactive
CCCS(=O)(=O)NC(=O)C1(C)CCCN(C(=O)c2cc(F)cc(F)c2)C1 (centres undefined)	none (no result: SENP6 inh, UBC13 inh, SENP7 block, SENP8 block-2, Apaf-1 inh)
CCN(CC(=O)Nc1ccc(OC)cc1)C(=O)c1ccccc1Sc1ccccc1C#N	none
CCOc1ccc2nc(NC(=O)CSc3cn[nH]n3)sc2c1	SENP6 inh 67 | SENP8 confirm inactive | SENP6 confirm inactive | SENP7 conf 50 | Casp3 SENP sel inactive | SENP luc ctr inactive
CCOc1ccc(OCc2ccc(C(=O)O)o2)cc1	SENP6 inh 97, SENP7 block 96, SENP8 block-2 94 | SENP8 confirm 96 | SENP6 confirm 99 | SENP7 conf 102 | Casp3 SENP sel 80 | SENP luc ctr 97

Screening results deposited in PubChem BioAssay by Sanford-Burnham Center for Chemical Genomics.
